{"source": "ChEMBL document CHEMBL1142132", "about": "“Sublethal concentrations of the aminoglycoside amikacin interfere with cell division without affecting chromosome dynamics” (2007)", "key": {"Escherichia coli [1]": {"system": "Escherichia coli", "test": "Distribution of Escherichia coli AB1157 IL05 new born cells containing duplicated ori and ter foci at 8 ug/ml after 14 hrs incubation", "assay_type": "functional", "procedure,_shortened": "(§1)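 IL05(pWX6) (LacI-CFP/TetR-YFP marking ori and ter arrays) grown at 37°C in M9-sodium acetate with required amino acids, 100 μg/ml ampicillin, 0.5 mM IPTG, 40 ng/ml anhydrotetracycline. AMK added at OD600 0.05. After 14 h, cells placed on 1% agarose-PBS pads, imaged (×100, phase plus fluorescence). 200 cells per culture classified by ori/ter foci number; three independent experiments.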"}, "Escherichia coli [2]": {"system": "Escherichia coli", "test": "Sublethal concentration measured by presence of granular bodies in Escherichia coli AB1157 IL05 cells at 4 ug/ml after 14 hrs incubation", "assay_type": "functional, organism-based", "procedure,_shortened": "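IL05(pWX6) grown 14 h at 37°C in acetate minimal medium with AMK added at OD600 0.05. Cells then examined by phase-contrast microscopy in 27% gelatin-containing minimal medium, scoring polar granular bodies and nucleoids.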"}, "Escherichia coli [3]": {"system": "Escherichia coli", "test": "Distribution of Escherichia coli AB1157 IL05 new born cells containing one ori and one ter foci at 4 ug/ml after 14 hrs incubation", "assay_type": "functional", "procedure,_shortened": "as §1"}, "Escherichia coli [4]": {"system": "Escherichia coli", "test": "Loss of cell viability in Escherichia coli AB1157 IL05 above 16 ug/ml after 8 hrs incubation", "assay_type": "functional, organism-based"}, "Escherichia coli [5]": {"system": "Escherichia coli", "test": "Distribution of Escherichia coli AB1157 IL05 new born cells containing duplicated ori and ter foci at 4 ug/ml after 14 hrs incubation", "assay_type": "functional", "procedure,_shortened": "as §1"}, "Escherichia coli [6]": {"system": "Escherichia coli", "test": "Distribution of Escherichia coli AB1157 IL05 new born cells containing duplicated sister ori foci at 4 ug/ml after 14 hrs incubation", "assay_type": "functional", "procedure,_shortened": "as §1"}, "Escherichia coli [7]": {"system": "Escherichia coli", "test": "Distribution of Escherichia coli AB1157 IL05 new born cells containing four ori foci at 32 ug/ml after 14 hrs incubation", "assay_type": "functional", "procedure,_shortened": "as §1"}, "Escherichia coli [8]": {"system": "Escherichia coli", "test": "Distribution of Escherichia coli AB1157 IL05 new born cells containing eight ori foci at 4 ug/ml after 14 hrs incubation", "assay_type": "functional", "procedure,_shortened": "as §1"}, "Escherichia coli [9]": {"system": "Escherichia coli", "test": "Distribution of Escherichia coli AB1157 IL05 new born cells containing eight ori foci at 32 ug/ml after 14 hrs incubation", "assay_type": "functional", "procedure,_shortened": "as §1"}, "Escherichia coli [10]": {"system": "Escherichia coli", "test": "Distribution of Escherichia coli AB1157 IL05 new born cells containing duplicated sister ori foci at 16 ug/ml after 14 hrs incubation", "assay_type": "functional", "procedure,_shortened": "as §1"}, "Escherichia coli [11]": {"system": "Escherichia coli", "test": "Distribution of Escherichia coli AB1157 IL05 new born cells containing four ori foci at 16 ug/ml after 14 hrs incubation", "assay_type": "functional", "procedure,_shortened": "as §1"}, "Escherichia coli [12]": {"system": "Escherichia coli", "test": "Distribution of Escherichia coli AB1157 IL05 new born cells containing one ori and one ter foci at 8 ug/ml after 14 hrs incubation", "assay_type": "functional", "procedure,_shortened": "as §1"}, "Escherichia coli [13]": {"system": "Escherichia coli", "test": "Distribution of Escherichia coli AB1157 IL05 new born cells containing duplicated ori and ter foci at 16 ug/ml after 14 hrs incubation", "assay_type": "functional", "procedure,_shortened": "as §1"}, "Escherichia coli [14]": {"system": "Escherichia coli", "test": "Distribution of Escherichia coli AB1157 IL05 new born cells containing four ori foci at 4 ug/ml after 14 hrs incubation", "assay_type": "functional", "procedure,_shortened": "as §1"}, "Escherichia coli [15]": {"system": "Escherichia coli", "test": "Distribution of Escherichia coli AB1157 IL05 new born cells containing duplicated sister ori foci at 8 ug/ml after 14 hrs incubation", "assay_type": "functional", "procedure,_shortened": "as §1"}, "Escherichia coli [16]": {"system": "Escherichia coli", "test": "Distribution of Escherichia coli AB1157 IL05 new born cells containing eight ori foci at 16 ug/ml after 14 hrs incubation", "assay_type": "functional", "procedure,_shortened": "as §1"}, "Escherichia coli [17]": {"system": "Escherichia coli", "test": "Distribution of Escherichia coli AB1157 IL05 new born cells containing one ori and one ter foci at 16 ug/ml after 14 hrs incubation", "assay_type": "functional", "procedure,_shortened": "as §1"}, "Escherichia coli [18]": {"system": "Escherichia coli", "test": "Distribution of Escherichia coli AB1157 IL05 new born cells containing one ori and one ter foci at 32 ug/ml after 14 hrs incubation", "assay_type": "functional", "procedure,_shortened": "as §1"}, "Escherichia coli [19]": {"system": "Escherichia coli", "test": "Distribution of Escherichia coli AB1157 IL05 new born cells containing four ori foci at 8 ug/ml after 14 hrs incubation", "assay_type": "functional", "procedure,_shortened": "as §1"}, "Escherichia coli [20]": {"system": "Escherichia coli", "test": "Distribution of Escherichia coli AB1157 IL05 new born cells containing eight ori foci at 8 ug/ml after 14 hrs incubation", "assay_type": "functional", "procedure,_shortened": "as §1"}, "Escherichia coli [21]": {"system": "Escherichia coli", "test": "Assembly of Z-ring in Escherichia coli AB1157 IL06(pCP12) cells at 4 ug/ml"}, "Escherichia coli [22]": {"system": "Escherichia coli", "test": "Distribution of Escherichia coli AB1157 IL05 new born cells containing duplicated ori and ter foci at 32 ug/ml after 14 hrs incubation", "assay_type": "functional", "procedure,_shortened": "as §1"}, "Escherichia coli [23]": {"system": "Escherichia coli", "test": "Distribution of Escherichia coli AB1157 IL05 new born cells containing duplicated sister ori foci at 32 ug/ml after 14 hrs incubation", "assay_type": "functional", "procedure,_shortened": "as §1"}}, "note": "Active and inactive are the calls of the source. No cut-off for these calls is given here.", "data": [{"compound": "NCC[C@H](O)C(=O)N[C@@H]1C[C@H](N)[C@@H](O[C@H]2O[C@H](CN)[C@@H](O)[C@H](O)[C@H]2O)[C@H](O)[C@H]1O[C@H]1O[C@H](CO)[C@@H](O)[C@H](N)[C@H]1O", "note": "[AMIKACIN]", "values": [{"measurement": "Activity", "setting": "Escherichia coli [1]", "value": 36, "unit": "%"}, {"measurement": "Activity", "setting": "Escherichia coli [2]", "value": "Active"}, {"measurement": "Activity", "setting": "Escherichia coli [3]", "value": 0, "unit": "%"}, {"measurement": "Activity", "setting": "Escherichia coli [4]", "value": "inactive"}, {"measurement": "Activity", "setting": "Escherichia coli [5]", "value": 48, "unit": "%"}, {"measurement": "Activity", "setting": "Escherichia coli [6]", "value": 0, "unit": "%"}, {"measurement": "Activity", "setting": "Escherichia coli [7]", "value": 0, "unit": "%"}, {"measurement": "Activity", "setting": "Escherichia coli [8]", "value": 8, "unit": "%"}, {"measurement": "Activity", "setting": "Escherichia coli [9]", "value": 0, "unit": "%"}, {"measurement": "Activity", "setting": "Escherichia coli [10]", "value": 3, "unit": "%"}, {"measurement": "Activity", "setting": "Escherichia coli [11]", "value": 46, "unit": "%"}, {"measurement": "Activity", "setting": "Escherichia coli [12]", "value": 0, "unit": "%"}, {"measurement": "Activity", "setting": "Escherichia coli [13]", "value": 34, "unit": "%"}, {"measurement": "Activity", "setting": "Escherichia coli [14]", "value": 44, "unit": "%"}, {"measurement": "Activity", "setting": "Escherichia coli [15]", "value": 0, "unit": "%"}, {"measurement": "Activity", "setting": "Escherichia coli [16]", "value": 11, "unit": "%"}, {"measurement": "Activity", "setting": "Escherichia coli [17]", "value": 6, "unit": "%"}, {"measurement": "Activity", "setting": "Escherichia coli [18]", "value": 32, "unit": "%"}, {"measurement": "Activity", "setting": "Escherichia coli [19]", "value": 69, "unit": "%"}, {"measurement": "Activity", "setting": "Escherichia coli [20]", "value": 5, "unit": "%"}, {"measurement": "Activity", "setting": "Escherichia coli [21]", "value": 35, "unit": "%"}, {"measurement": "Activity", "setting": "Escherichia coli [22]", "value": 31, "unit": "%"}, {"measurement": "Activity", "setting": "Escherichia coli [23]", "value": 37, "unit": "%"}]}]}
